Assay results pooled from the literature.
Each line is one published result; the experiments were not run side by side.
INSR: Insulin receptor (INSR, Homo sapiens, UniProt P06213)
KCNA1: Potassium voltage-gated channel subfamily A member 1 (KCNA1, Homo sapiens, UniProt Q09470)

COc1cc(-c2cncc3c2CN(C)Cc2cc(N4CCNCC4)ccc2-3)cc(OC)c1OC  remaining activity (INSR; enzyme activity, inhibitor; 1 µM): 107%
C=CC(=O)N1CCC(COCC(=O)N2CCN(c3nc(-c4cnc(N)nc4C(F)F)nc(N4CCOC[C@@H]4C)n3)CC2)CC1  remaining binding (Serine/threonine-protein kinase SBK1 (SBK1, Homo sapiens, UniProt Q52WX2); binding, competition with immobilised ligand; 1 µM): 100%
Cc1cc([C@@H](C)Nc2ccccc2C(=O)O)c2nc(N3CCC(F)(F)CC3)c(C#N)c(=O)n2c1  remaining binding (RAF proto-oncogene serine/threonine-protein kinase (RAF1, Homo sapiens, UniProt P04049); binding, competition with immobilised ligand; 10 µM): 90%
CC(C)NCC(O)COc1cccc2ccccc12 (stereo not drawn)  inhibition (KCNA1; ion current, inhibitor, patch clamp; 30 µM): 37.8%
O=C(Cn1cc(C=CC(=O)c2ccc(F)cc2)nn1)Nc1nc(-c2ccccc2)cs1  inhibition (Collagenase 3 (MMP13, Homo sapiens, UniProt P45452); enzyme activity, inhibitor; 0.5 µM): 35.8%
Nc1c(Br)cc(Br)cc1CN[C@H]1CC[C@H](O)CC1  inhibition (KCNA1; ion current, inhibitor, patch clamp; 30 µM): 16.8%
CC(=O)c1c(C)c2cnc(Nc3ccc(N4CCNCC4)cn3)nc2n(C2CCCC2)c1=O  activity vs control (Cyclin-dependent kinase 3 (CDK3, Homo sapiens, UniProt Q00526); enzyme activity, inhibitor, ADP detection; 1 µM): 90%
CNc1ncc2c(/C=C/C(=O)N3CCC(OC)CC3)nn(Cc3cccc(C(F)(F)F)c3)c2n1  remaining activity (Serine/threonine-protein kinase 38-like (STK38L, Homo sapiens, UniProt Q9Y2H1); enzyme activity, inhibitor, radiometric; 1 µM): 90%
CNCCCC12CCC(c3ccccc31)c1ccccc12  inhibition (KCNA1; ion current, inhibitor, patch clamp; 3 µM): 2.68%
Cc1cc(NC(=O)c2cccc(NC(=O)/C=C/CN(C)C)c2)ccc1Nc1nccc(-c2cccnc2)n1  remaining binding (INSR; binding, competition with immobilised ligand; 1 µM): 81%
CCCN1C[C@H](CSC)C[C@@H]2c3cccc4[nH]cc(c34)C[C@H]21  inhibition (KCNA1; ion current, inhibitor, patch clamp; 30 µM): 34.8%
CC[C@H](C)[C@H](NC(=O)[C@H](CCC(N)=O)NC(=O)[C@H](CCCNC(=N)N)NC(=O)[C@H](CO)NC(=O)[C@H](Cc1c[nH]cn1)NC(=O)[C@@H]1CCCN1C(=O)[C@H](C)NC(=O)[C@H](CO)NC(=O)[C@H](CC(C)C)NC(=O)CNC(=O)[C@@H]1CCCN1C(=O)[C@H](CCC(N)=O)NC(=O)[C@H](CCC(N)=O)NC(=O)[C@H](CCCNC(=N)N)NC(=O)[C@H](CO)NC(=O)CNC(=O)[C@H](CO)NC(=O)[C@H](CO)NC(=O)[C@H](CCC(=O)O)NC(=O)[C@@H]1CCCN1C(=O)[C@@H]1CCCN1C(=O)[C@@H]1CCCN1C(=O)[C@H](CO)NC(=O)[C@H](CC(C)C)NC(=O)[C@H](CO)NC(=O)[C@@H](NC(=O)CN)[C@@H](C)O)C(=O)N1CCC[C@H]1C(=O)N[C@@H](C)C(=O)N1CCC[C@H]1C(=O)N[C@@H](CCC(N)=O)C(=O)NCC(=O)N[C@@H](C)C(=O)N[C@H](C(=O)N[C@@H](CC(C)C)C(=O)N[C@H](C(=O)N[C@@H](CCC(N)=O)C(=O)N[C@@H](CCCNC(=N)N)C(=O)N[C@@H](CCC(=O)O)C(=O)N[C@@H](CCCCN)C(=O)N[C@@H](CC(=O)O)C(=O)N[C@@H](CC(C)C)C(=O)N1CCC[C@H]1C(=O)N[C@@H](CC(N)=O)C(=O)N[C@@H](Cc1ccc(O)cc1)C(=O)N[C@@H](CC(N)=O)C(=O)N[C@@H](Cc1c[nH]c2ccccc12)C(=O)N[C@@H](CC(N)=O)C(=O)N[C@@H](CO)C(=O)N[C@@H](Cc1ccccc1)C(=O)NCC(=O)N[C@@H](CC(C)C)C(=O)N[C@@H](CCCNC(=N)N)C(=O)N[C@@H](Cc1ccccc1)C(N)=O)C(C)C)C(C)C  Emax (KiSS-1 receptor (KISS1R, Homo sapiens, UniProt Q969F8, Y302A); inositol phosphate, agonist; HEK293): 94.9%
